Drawing on ChEMBL document CHEMBL1649079, “Pipecolic acid derivatives as small-molecule inhibitors of the Legionella MIP protein” (J Med Chem, 2011), this text covers IC50, Activity and Ki for 14 compounds.

The target of assay [1] is Outer membrane protein MIP (Legionella pneumophila, UniProt Q70YI1).
For assay [2], the target named is T1, Peptidyl-prolyl cis-trans isomerase FKBP1A (Homo sapiens, UniProt P62942). The assay is described as follows: Inhibition of PPIase activity of human FKBP12 expressed in Escherichia coli by spectrophotometry. In short, it runs like this:
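Chymotrypsin-coupled PPIase assay using 20 nM FKBP12 and 40 μM succinyl-Ala-Phe-Pro-Phe-4-nitroanilide. Enzyme and substrate preincubated with or without various inhibitor concentrations for 4 min at 10 °C in 35 mM HEPES/NaOH, pH 7.8.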

Assay [3] relates to Legionella pneumophila. The assay is described as follows: Antibacterial activity against wild type Legionella pneumophila Philadelphia-1 JR32 infected in human U937 cells at 50 uM after 24 to 48 hrs. The assay is classed as functional, organism-based. Particulars: U-937. In short, it runs like this:
(§1)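 U937 macrophage-like cells infected at MOI 10, with or without 50 μM compound kept present throughout incubation. Extracellular bacteria killed with gentamicin 2 h post-infection. Infection samples plated on BCYE agar for CFU counts immediately and after 24 and 48 h.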

In assay [4] the test system is Legionella pneumophila. The assay is described as follows: Antibacterial activity against MIP protein-deficient Legionella pneumophila JR32-2 infected in human U937 cells at 50 uM after 24 to 48 hrs. The assay is classed as functional, organism-based. In short, it runs like this: as §1
A further assay relates to Escherichia coli. Nature of the assay: Antibacterial activity against Escherichia coli HB101 infected in human U937 cells at 50 uM after 24 to 48 hrs. The assay is classed as functional, cell-based. Particulars: U-937. The method, boiled down:
as §1

The target of assay [5] is T1, Peptidyl-prolyl cis-trans isomerase FKBP1A. The assay is described as follows: Inhibition of FKBP12.

pIC50, pKi: −log10 of the molar value. The source made the active and inactive calls. The calls are words filed in the database; no cut-off is given here.

Chain of Outer membrane protein MIP (Q70YI1 21-233 limits assumed): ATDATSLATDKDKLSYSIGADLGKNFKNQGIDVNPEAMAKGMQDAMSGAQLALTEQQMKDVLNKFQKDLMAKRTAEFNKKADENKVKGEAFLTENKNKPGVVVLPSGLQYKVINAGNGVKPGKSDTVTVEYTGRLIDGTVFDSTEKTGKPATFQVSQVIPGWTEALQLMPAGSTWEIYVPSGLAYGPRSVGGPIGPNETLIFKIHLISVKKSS
T1 sequence (P62942 whole entry): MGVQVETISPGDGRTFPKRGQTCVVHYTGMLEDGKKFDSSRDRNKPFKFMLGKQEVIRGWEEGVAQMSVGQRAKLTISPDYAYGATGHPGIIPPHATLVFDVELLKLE

`CCOC(=O)C1CCCCN1S(=O)(=O)Cc1ccccc1` (stereo not drawn): the negative-log IC50 (pIC50) in assay [1] is 4.06; in assay [2] it was 5.59.

As to `COc1cc(CCCOC(=O)C2CCCCN2S(=O)(=O)Cc2ccccc2)cc(OC)c1OC` (racemic), the negative logarithm of the IC50 (pIC50) in assay [2] is 6.70.

For `COc1cc(CCCOC(=O)C2CCCCN2S(=O)(=O)c2cccc([N+](=O)[O-])c2)cc(OC)c1OC` (stereo not drawn), the pIC50 is less than 4.00 in assay [1] and 7.15 in assay [2].

Take `CO[C@H]1C[C@@H]2CC[C@@H](C)[C@@](O)(O2)C(=O)C(=O)N2CCCC[C@H]2C(=O)O[C@H]([C@H](C)C[C@@H]2CC[C@@H](O)[C@H](OC)C2)CC(=O)[C@H](C)/C=C(\C)[C@@H](O)[C@@H](OC)C(=O)[C@H](C)C[C@H](C)/C=C/C=C/C=C/1C`: the result in the assay on Legionella pneumophila [3], with Legionella pneumophila [4] and with Escherichia coli was Active.

With `CCOC(=O)C1CCCCN1S(=O)(=O)c1cccc([N+](=O)[O-])c1` (stereo not drawn), the pIC50 in assay [1] was less than 4.00; in assay [2], 5.55.

In the case of `CCOC(=O)C1CCCCN1C(=O)C(=O)C(C)CC` (stereo not drawn), the pIC50 in assay [1] is less than 4.00; in assay [2] it was less than 4.52.

Regarding `Nc1cccc(S(=O)(=O)N2CCCCC2C(=O)OCCCc2cccnc2)c1` (stereo not drawn), the results for the pIC50 in assay [1] and in assay [2] were less than 4.00 and 6.49, respectively.

For the compound `O=C(OCCCc1cccnc1)C1CCCCN1S(=O)(=O)c1cccc([N+](=O)[O-])c1` (stereo not drawn), the pIC50 in assay [1] was 4.49; in assay [2], 6.82.

With `CCC(C)C(=O)C(=O)N1CCCCC1C(=O)OCCCc1cc(OC)c(OC)c(OC)c1` (stereo not drawn), the figures for the pIC50 in assay [1] and in assay [2] were less than 4.00 and 5.38, respectively.

Regarding `CCC(C)C(=O)C(=O)N1CCCCC1C(=O)OC(CCc1ccccc1)c1ccccc1` (stereo not drawn), the figures for the negative logarithm of the IC50 (pIC50) in assay [1] and in assay [2] were less than 4.00 and less than 4.52, respectively.

On to `CCOC(=O)C1CCCCN1S(=O)(=O)c1ccccc1` (stereo not drawn), for which the values for the pIC50 in assay [1] and in assay [2] were less than 4.00 and 5.51, respectively.

Consider `COc1cc(CCCOC(=O)[C@@H]2CCCCN2S(=O)(=O)Cc2ccccc2)cc(OC)c1OC`, for which the outcome in the assay on Legionella pneumophila [3] was inactive. The compound further showed a pKi in assay [5] of 6.64. For the same compound, the pIC50 in assay [2] was 6.70.

Take `COc1cc(CCCOC(=O)C2CCCCN2S(=O)(=O)c2cccc(N)c2)cc(OC)c1OC` (stereo not drawn): the pIC50 in assay [1] is less than 4.00; in assay [2], 6.59.

Consider `COc1cc(CCCOC(=O)C2CCCCN2S(=O)(=O)c2ccccc2)cc(OC)c1OC` (stereo not drawn), for which, in assay [2], the pIC50 was 6.92.

As a reminder, the pIC50 is the IC50 on a negative log10 scale, so that one unit is a factor of ten. A high value points to a small IC50. As usually defined, the pKi is −log10 of the Ki, conventionally taken in molar units. Read a high pKi as a low Ki.
